Active and inactive are the calls of the source. No cut-off for these calls is given here.
Columns and labels:
[1] = target: T1, N-acylethanolamine-hydrolyzing acid amidase (Homo sapiens, UniProt Q02083); assay: (§1) Inhibition of recombinant human NAAA using PAMCA as substrate preincubated for 30 mins followed by substrate addition measured every 3 mins for 2.5 hrs by fluorescence HTS method
T1 sequence (Q02083 whole entry): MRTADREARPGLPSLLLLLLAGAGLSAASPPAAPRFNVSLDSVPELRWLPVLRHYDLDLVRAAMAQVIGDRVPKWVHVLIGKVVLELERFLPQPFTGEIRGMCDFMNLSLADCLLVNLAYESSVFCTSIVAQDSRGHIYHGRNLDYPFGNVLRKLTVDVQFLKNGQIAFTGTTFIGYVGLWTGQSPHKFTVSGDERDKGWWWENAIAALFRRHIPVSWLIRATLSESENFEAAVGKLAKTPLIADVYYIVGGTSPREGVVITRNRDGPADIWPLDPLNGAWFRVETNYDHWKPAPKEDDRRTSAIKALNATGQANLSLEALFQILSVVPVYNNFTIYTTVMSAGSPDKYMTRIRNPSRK
Procedure, shortened: (§2)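 Human recombinant NAAA (25 ng, purity >95%) was used in 100 mM sodium acetate buffer and preincubated with inhibitor in DMSO for 30 min at room temperature. PAMCA was then added to a final 10 µM. Released 7-amino-4-methylcoumarin fluorescence was read at 460 nm every 3 min. […] Linearity was checked at 5–100 µM over 5 h.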

[2] = target: T2, N-acylethanolamine-hydrolyzing acid amidase (Homo sapiens) (UniProt Q02083); assay: Inhibition of recombinant human NAAA at 5 to 100 uM using PAMCA as substrate preincubated for 30 mins followed by substrate addition measured every 3 mins for 5 hrs by fluorescence HTS method; procedure, shortened: as §2
T2 sequence (whole entry): T1 sequence (Q02083 whole entry)

[3] = Antiproliferative activity against human 5637 cells after 72 hrs by MTT assay; format: functional, cell-based; conditions: Homo sapiens, 5637, 72 h
Procedure, shortened: (§3)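 Human bladder cancer cells were kept in RPMI 1640 with 10% FBS and penicillin/streptomycin at 37 °C, 5% CO₂. They were seeded at 5 × 10³ cells/well and exposed to serial log dilutions from 100 to 0.1 µM for 72 h, with DMSO for controls. Read-out was MTT, with formazan dissolved in DMSO and read at 570 nm. IC50 was the concentration inhibiting 50% relative to untreated controls. Three or more experiments in triplicate; mean ± SD.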

[4] = target: T2, N-acylethanolamine-hydrolyzing acid amidase (Homo sapiens); assay: as §1; procedure, shortened: as §2
[5] = Antiproliferative activity against human RT4 cells after 72 hrs by MTT assay; format: functional, cell-based; conditions: RT-4, 72 h; procedure, shortened: as §3
[6] = Antiproliferative activity against human RT112 cells after 72 hrs by MTT assay; format: functional, cell-based; conditions: RT-112, 72 h; procedure, shortened: as §3
[7] = target: T2, N-acylethanolamine-hydrolyzing acid amidase (Homo sapiens); assay: Inhibition of NAAA in human RT112 cells assessed as increase in N-palmitoylethanolamide level at 40 uM after 24 hrs by HPLC-MS/MS analysis; format: cell-based; conditions: RT-112
Procedure, shortened: (§4)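 RT112 cells were treated with 40 µM inhibitor for 24 h. Cells and supernatant were pooled (1 ml) and spiked with d4-SEA and d4-LNEA internal standards. Protein was precipitated with cold acetone, and the supernatant was purified by SPE and stored at −80 °C. NAEs were quantified by LC-TripleTOF MS and reported in ng/ml as mean ± SD.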

[8] = target: T2, N-acylethanolamine-hydrolyzing acid amidase (Homo sapiens); assay: Competitive inhibition of recombinant human NAAA at 100 uM in presence of varying levels of PAMCA as substrate preincubated for 30 mins followed by substrate addition measured every 3 mins for 2.5 hrs by Lineweaver-Burk plot analysis
Procedure, shortened: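 Human recombinant NAAA was used with PAMCA as substrate at varying concentrations, using the fluorescence assay in acetate buffer. Vmax and KM were derived from Michaelis–Menten fits, and inhibition mode was assigned from Lineweaver–Burk plots of 1/V against 1/[PAMCA].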

[9] = (§5) Anti-migratory activity against human RT112 cells at 40 nM after 24 hrs by wound healing assay relative to control; format: functional, RT-112
Procedure, shortened: (§6)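 RT112 cells seeded at 5 × 10⁵ cells/well to give a sub-confluent monolayer, then scratched (~1 mm wide). Debris was removed and medium replaced with medium containing inhibitor at 40 nM, with DMSO only for controls. Phase-contrast images were taken at 0 and 24 h. Wound closure was calculated as the initial wound area minus the cell-free area remaining at 24 h. Three or more experiments in triplicate; mean ± SD; Student's t-test.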

[10] = target: T2, N-acylethanolamine-hydrolyzing acid amidase (Homo sapiens); assay: Inhibition of NAAA in human RT112 cells assessed as increase in N-oleoylethanolamide level at 40 uM after 24 hrs by HPLC-MS/MS analysis; format: cell-based; conditions: RT-112; procedure, shortened: as §4
HT-1376 = assay: Antiproliferative activity against human HT-1376 cells after 72 hrs by MTT assay; format: functional, cell-based; conditions: HT-1376, 72 h; procedure, shortened: as §3
[11] = target: T2, N-acylethanolamine-hydrolyzing acid amidase (Homo sapiens); assay: Inhibition of NAAA in human RT112 cells assessed as increase in N-stearoylethanolamide level at 40 uM after 24 hrs by HPLC-MS/MS analysis; format: cell-based; conditions: RT-112; procedure, shortened: as §4
[12] = target: T2, N-acylethanolamine-hydrolyzing acid amidase (Homo sapiens); assay: Reversible inhibition of recombinant human NAAA at 50 to 100 uM preincubated for 20 mins followed by 20-fold dilution and PAMCA substrate addition by fluorescence HTS method
Procedure, shortened: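 Reversibility test: human recombinant NAAA was incubated with inhibitor at 50 or 100 µM final for 20 min. The mixture was diluted twenty-fold and fresh inhibitor added (2.5–50 µM for the 50 µM series, 5–100 for the 100 µM series). The reaction was started with PAMCA and fluorescence was read. Activity was compared between the paired conditions.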

RT-112 = assay: as §5; format: functional; procedure, shortened: as §6

Row | SMILES | IC50 [1] | inhibition [2] | inhibition [4] | inhibition [7] | inhibition [8] | inhibition [10] | IC50 (HT-1376) | inhibition [11] | inhibition [12] | IC50 [3] | IC50 [5] | IC50 [6] | Activity [9] | Activity (RT-112)
1 | CCCCCCCCCCCCCCCCNC(=O)c1ccccc1 | 45 µM | Active | – | – | – | – | – | – | – | 45 µM | – | – | – | –
2 | CCCCCCCCCCCCCCCNC(=O)CCO | 34 µM | Active | – | Active | Active | Active | – | Active | Active | 40 µM | – | 58.3 µM | – | Active
3 | CCCCCCCCCCCCCCCCNC(=O)c1ccncc1 | 98 µM | – | Dose-dependent effect | – | – | – | – | – | – | 51.2 µM | 41.7 µM | 76.2 µM | – | –
4 | CCCCCCCCCCCCCCCCNC(=O)c1cc(O)ccc1O | 38 µM | – | Dose-dependent effect | Active | Active | Active | 9.5 µM | Active | – | 7.25 µM | – | 7 µM | 80% | –
5 | CCCCCCCCCCCCCCCCNC(=O)[C@@H](O)c1ccccc1 | 78 µM | – | Dose-dependent effect | – | – | – | – | – | – | 18.8 µM | > 100 µM | 25 µM | – | –
6 | CCCCCCCCCCCCCCCNC(=O)c1ccc2ccccc2c1 | > 100 µM | – | – | – | – | – | – | – | – | – | – | – | – | –

The next compounds have a lower IC50 [1] than those just listed; values first:

Row | IC50 [1] | inhibition [2] | inhibition [4] | inhibition [7] | inhibition [8] | inhibition [10] | IC50 (HT-1376) | inhibition [11] | inhibition [12] | SMILES | IC50 [3] | IC50 [5] | IC50 [6] | Activity [9] | Activity (RT-112)
7 | 11 µM | – | Dose-dependent effect | Active | Active | Active | 10.2 µM | Active | – | CCCCCCCCCCCCCCCCNC(=O)c1ccccc1O | 11.2 µM | 63.3 µM | 5.75 µM | 50% | –
8 | 20 µM | – | Dose-dependent effect | – | Active | – | – | – | Active | CCCCCCCCCCCCCCCCNC(=O)[C@H](O)c1ccccc1 | 25 µM | 3.5 µM | 28.3 µM | – | –

— ChEMBL document CHEMBL3875220, “Development of new inhibitors for N-acylethanolamine-hydrolyzing acid amidase as promising tool against bladder cancer” (Bioorg Med Chem, 2017)
